For experiment [1], the target named is D(3) dopamine receptor (Homo sapiens) (UniProt P35462). Put plainly: Displacement of [3H]Raclopride from recombinant D3 receptor (unknown origin) expressed in Flp-In CHO cell membranes assessed as co-operativity factor after 2 to 3 hrs by microbeta counting method. The method, boiled down: (§1)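 In FlpIn CHO membranes expressing hD3R, compound was tested for displacement of [3H]raclopride in equilibrium binding. Competition curves were fitted with an allosteric ternary complex model to give KB and the net cooperativity factor with [3H]raclopride. Data are at least three independent experiments in duplicate.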
Chain of D(3) dopamine receptor (Homo sapiens) (P35462 whole entry): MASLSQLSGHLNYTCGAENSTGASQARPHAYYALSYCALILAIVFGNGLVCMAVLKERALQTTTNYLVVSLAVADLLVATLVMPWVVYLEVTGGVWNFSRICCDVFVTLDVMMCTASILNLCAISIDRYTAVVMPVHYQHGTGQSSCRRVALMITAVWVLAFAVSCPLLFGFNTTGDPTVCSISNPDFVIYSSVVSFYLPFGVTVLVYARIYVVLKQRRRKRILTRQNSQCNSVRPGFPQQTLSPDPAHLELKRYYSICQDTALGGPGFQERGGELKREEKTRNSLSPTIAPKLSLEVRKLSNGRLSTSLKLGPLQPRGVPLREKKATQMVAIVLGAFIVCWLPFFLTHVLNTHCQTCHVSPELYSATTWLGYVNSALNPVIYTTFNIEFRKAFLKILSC
On the technique in general: Displacement assays read how much labelled ligand stays bound in the presence of the test substance.

For experiment [2], the target named is D(2) dopamine receptor (Homo sapiens) (UniProt P14416). As to the kind of experiment: Negative allosteric modulation of recombinant human D2L receptor expressed in Flp-In CHO cells assessed as inhibition of dopamine-induced reduction in forskolin stimulated cAMP accumulation preincubated for 30 mins followed by forskolin stimulation and measured after 30 mins by BRET assay. The experiment is classed as functional, cell-based.
Chain of D(2) dopamine receptor (Homo sapiens) (P14416 whole entry): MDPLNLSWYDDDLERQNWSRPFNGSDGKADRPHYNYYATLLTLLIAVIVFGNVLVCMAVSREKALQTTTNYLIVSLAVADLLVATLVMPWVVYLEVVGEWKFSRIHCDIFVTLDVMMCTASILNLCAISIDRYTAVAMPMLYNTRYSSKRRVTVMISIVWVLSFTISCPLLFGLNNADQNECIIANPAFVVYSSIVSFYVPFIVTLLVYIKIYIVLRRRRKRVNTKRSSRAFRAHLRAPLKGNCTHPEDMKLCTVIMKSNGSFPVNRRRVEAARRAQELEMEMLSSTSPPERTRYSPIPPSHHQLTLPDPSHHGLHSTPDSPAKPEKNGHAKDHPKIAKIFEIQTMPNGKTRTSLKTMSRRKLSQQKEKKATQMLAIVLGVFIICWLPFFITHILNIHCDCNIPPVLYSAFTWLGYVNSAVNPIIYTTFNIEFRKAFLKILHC

The species named for experiment [3] is Homo sapiens. Put plainly: Selectivity ratio of Kb for recombinant D3 receptor (unknown origin) expressed in Flp-In CHO cell membranes to Kb for recombinant human D2L receptor expressed in Flp-In CHO cell membranes. In kind it is cell-based.
Experiment [4] deals with D(2) dopamine receptor (Homo sapiens) (UniProt P14416). As to the kind of experiment: Displacement of [3H]Raclopride from recombinant human D2L receptor expressed in Flp-In CHO cell membranes after 2 to 3 hrs by microbeta counting method. The method, boiled down: (§2)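 hD2LR FlpIn CHO membrane homogenate (15 µg protein) was co-incubated with 0.5 nM [3H]raclopride and test compound at 10^-3 to 10^-7 M (half-log dilutions from DMSO stock, in duplicate). Incubation was 2-3 h at 25 °C in HEPES buffer, pH 7.4. Nonspecific binding was defined with 10 µM haloperidol. Filtration was followed by scintillation counting. KB and cooperativity α were obtained from an allosteric ternary complex model.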

The target is the same in experiment [5]. Put plainly: Displacement of [3H]Raclopride from recombinant human D2L receptor expressed in Flp-In CHO cell membranes assessed as co-operativity factor after 2 to 3 hrs by microbeta counting method. The method, boiled down: as §2
The target is the same in experiment [6]. Put plainly: Negative allosteric modulation of recombinant human D2L receptor expressed in Flp-In CHO cells assessed as inhibition of dopamine-induced reduction in forskolin stimulated cAMP accumulation by measuring co-operativity factor preincubated for 30 mins followed by forskolin stimulation and measured after 30 mins by BRET assay. The experiment is classed as functional, cell-based. A general note: Cyclic AMP is a second messenger, typically raised through Gs and lowered through Gi signalling.

Experiment [7] shares this target. Put plainly: Negative allosteric modulation of recombinant human D2L receptor expressed in Flp-In CHO cells assessed as inhibition of dopamine-induced reduction in forskolin stimulated cAMP accumulation by measuring modulation of dopamine efficacy preincubated for 30 mins followed by forskolin stimulation and measured after 30 mins by BRET assay. The experiment is classed as functional, cell-based.

Experiment [8] concerns the target D(3) dopamine receptor (Homo sapiens) (UniProt P35462). Put plainly: Displacement of [3H]Raclopride from recombinant D3 receptor (unknown origin) expressed in Flp-In CHO cell membranes after 2 to 3 hrs by microbeta counting method. Summed up:
as §1

The target of experiment [9] is D(2) dopamine receptor (Homo sapiens) (UniProt P14416). As to the kind of experiment: Allosteric modulation of recombinant human D2L receptor expressed in Flp-In CHO cell membranes assessed as dissociation half life for [3H]Raclopride at 100 uM in presence of haloperidol after 2 to 3 hrs by microbeta counting method (reference value: 34.2 min). In kind it is cell-based. The method, boiled down:
(§3)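 Membranes from FlpIn CHO cells stably expressing hD2LR were incubated with 0.5 nM [3H]raclopride for 60 min in HEPES/NaCl/MgCl2/EGTA/EDTA buffer, pH 7.4, at 25 °C. Dissociation was then started by adding 10 µM haloperidol, with or without modulator. Bound radioactivity was collected by filtration and scintillation counting. Curves were fitted for koff, and t1/2 = 0.6931/koff.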

Experiment [10] has the same target. As to the kind of experiment: Allosteric modulation of recombinant human D2L receptor expressed in Flp-In CHO cell membranes assessed as dissociation of [3H]Raclopride at 100 uM in presence of haloperidol after 2 to 3 hrs by microbeta counting method (reference value: 0.02 +/- 0.004 /min). The experiment is classed as cell-based. Summed up: as §3
The target is the same in experiment [11]. As to the kind of experiment: Allosteric modulation of recombinant human D2L receptor expressed in Flp-In CHO cell membranes assessed as dissociation of [3H]Raclopride in presence of haloperidol after 2 to 3 hrs by microbeta counting method (reference value: 0.014 +/- 0.001 /min). The experiment is classed as cell-based. The method, boiled down:
as §3

The target is the same in experiment [12]. Put plainly: Allosteric modulation of recombinant human D2L receptor expressed in Flp-In CHO cell membranes assessed as dissociation half life for [3H]Raclopride in presence of haloperidol after 2 to 3 hrs by microbeta counting method (reference value: 49.2 min). In kind it is cell-based. The method, boiled down:
as §3

`FC(F)(F)c1cccc(Nc2ncnc3sc4c(c23)CCCC4)c1`: the Activity in experiment [1] was 0.06; in [5], 0.39; in experiment [7] it was 0.1. For the same molecule, the log(activity) in experiment [1] was -0.39; in experiment [5], -0.41; in [6] it was 0; in [7] it was -1.02. In addition, the Kb in [2] amounted to 25.4 µM; in experiment [4], 31 µM; in experiment [8] it was 0.2 µM. Moreover, the negative logarithm of the Kb (pKb) in [2] amounted to 4.6; in experiment [4], 4.51; in [8], 6.65. In [3], the Selectivity ratio came to 140.
In the case of `FC(F)(F)c1cccc(Nc2nc(CN3CCOCC3)nc3sc4c(c23)CCCC4)c1`, the Activity came out at 0.39 in experiment [1] and 0.28 in [7]. Also, the log(activity) is -0.4 in experiment [1], 0 in experiment [6] and -0.55 in [7]. Further, the Kb turned out to be 3.87 µM in [2], 16.6 µM in experiment [4] and 0.3 µM in experiment [8]. For the same molecule, the pKb was found to be 5.41 in experiment [2], 4.78 in experiment [4] and 6.54 in experiment [8]. Further, the Selectivity ratio in [3] turned out to be 57. Moreover, the T1/2 in experiment [9] worked out at 18.1 min. Besides, the K in experiment [10] turned out to be 0.038 min⁻¹.
Turning to `FC(F)(F)c1cccc(Nc2nc(CC3CCOCC3)nc3sc4c(c23)CCCC4)c1`, the Activity in experiment [1] is 0.37; in experiment [5] it was 0.39; in experiment [6], 0.13; in experiment [7] it was 0.23. For the same molecule, the log(activity) in experiment [1] was -0.44; in experiment [5] it was -0.41; in experiment [6] it was -0.89; in experiment [7], -0.63. In addition, the Kb in experiment [2] was determined as 0.622 µM; in [4], 100 µM; in [8] it was 52 µM. Also, the pKb in experiment [2] stood at 6.22; in experiment [4], 3.99; in experiment [8], 4.28. In experiment [3], the Selectivity ratio stood at 2.
Consider `CCN(CC)c1nc(CN2CCOCC2)nc2sc3c(c12)CCCC3`, for which the Kb in [2] was determined as 0.662 µM; in experiment [4], 6 µM. In addition, the results for the negative-log Kb (pKb) in experiment [2], in experiment [4] and in [8] were 6.18, 5.22 and 3.85, respectively. Moreover, the Selectivity ratio in experiment [3] is 23. Also, the Activity in experiment [5] was found to be 0.23; in experiment [6], 0.68; in experiment [7], 0.08. Moreover, the figures for the log(activity) in experiment [5], in [6] and in [7] were -0.64, -0.17 and -1.1, respectively. Further, in experiment [11], the K worked out at 0.038 min⁻¹. Further, in experiment [12], the T1/2 came out at 18.2 min.
For the molecule `FC(F)(F)c1cccc(Nc2nc(CCCCN3CCOCC3)nc3sc4c(c23)CCCC4)c1`, the Activity in experiment [1] worked out at 0.2; in experiment [5], 0.09; in experiment [6], 0.19; in experiment [7] it was 0.03. Besides, the log(activity) in [1] is -0.69; in experiment [5], -1.03; in [6], -0.72; in [7], -1.5. The Kb in [2] came to 0.611 µM; in experiment [4] it was 3.31 µM. For the same molecule, the figures for the negative logarithm of the Kb (pKb) in [2], in experiment [4] and in experiment [8] were 6.21, 5.48 and 3.97, respectively. Moreover, the Selectivity ratio in experiment [3] was 0.03.

As usually defined, the pKb is the negative decadic logarithm of the Kb, by convention in mol/L.

(Values after ChEMBL document CHEMBL4308833, “A Thieno[2,3- d]pyrimidine Scaffold Is a Novel Negative Allosteric Modulator of the Dopamine D2 Receptor” (J Med Chem, 2018).)
